core dimer inh = HCV core protein dimerization inhibition; actives 0.33% (n = 300,000); inhibition, % at 5 µM; AID 1899; TR-FRET GST/Flag-core106 dimerization, 1536-well;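 active = inhibition above the mean of all tested compounds plus 3 SD, set per screening campaign, cut at about 45% in these data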
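Assay system: tagged HCV core106 pair (GST and Flag); medium: KF-containing HEPES buffer, pH 7.45, DTT, CHAPS, BSA; also added: Eu donor and XL665 acceptor anti-tag antibodies; dosing: 5 µM single dose; timing: compound-protein-antibody incubation 4 h at 22.5 °C; signal: TR-FRET 671 and 617 nm emission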
AI-2 QS mod = modulates the Vibrio harveyi AI-2 quorum sensing system; Vibrio harveyi JMH597 AI-2 luminescence/OD600 ratio, 9 h; stronger effect = lower value; strain lacks LuxN and CqsS sensors; 0 = neutral-control median; activity change, % at 7.5 µM; actives 0.4% (n = 300,000); in the data active = activity change below about -75%, passing the limit was not always enough; inconclusive = no clear call, values can overlap the other calls;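 note: luminescence divided by OD600 gain over 9 h not by final OD600 alone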
HSF1 inhib = HSF1 inhibition. AID 2098. activity change, negative = inhibition, % at 7.5 µM (by protocol). NIH3T3-HGL HSE-luciferase, MG132-induced, luminescence 8 h; stronger effect = lower value. actives 0.77% (n = 300,000);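 active = more than half of replicate wells show activity change below -50%, luminescence cut by over half; inconclusive = some wells, but at most half, below -50%; inactive = no replicate well below -50%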;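 note: luciferase reports HSF-1 transcriptional activity via heat shock element; 0% = median of DMSO wells and -100% = zero luminescence signal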
PHOSPHO1 block = blocks human PHOSPHO1 phosphatase activity; AID 1565; actives 1.1% (n = 290,000); inhibition, % at 13.3 µM; recombinant PHOSPHO1, absorbance phosphatase assay; in the data active = inhibition above about 60%
Target sequence (Q8TCT1 whole entry, looked up): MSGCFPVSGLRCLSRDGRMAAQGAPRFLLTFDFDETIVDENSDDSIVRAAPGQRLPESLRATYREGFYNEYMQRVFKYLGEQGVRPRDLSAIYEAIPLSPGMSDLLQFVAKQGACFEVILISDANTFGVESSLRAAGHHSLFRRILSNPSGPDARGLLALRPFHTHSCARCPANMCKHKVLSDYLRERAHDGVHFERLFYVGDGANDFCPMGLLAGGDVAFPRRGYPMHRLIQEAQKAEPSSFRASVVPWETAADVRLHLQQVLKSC
HSF1 activator = increases HSF-1 driven luciferase reporter signal; NIH3T3-HGL HSF-1 luciferase reporter, MG132, 8 h; 100% = twice DMSO control signal; activation, % at 9 µM; actives 1.7% (n = 300,000); AID 504408;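 active = mean replicate activation of at least 50% with a set share of replicates each reaching 50%; inconclusive = only one of those two conditions met; inactive = mean below 50% and too few replicates reaching it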;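 note: 0% = median of the neutral control wells and 100% = twice that signal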
ALR H2O2 inh = human ALR oxidase inhibition via reduced H2O2; P55789; purified ALR, DTT oxidation, H2O2 HRP-luminol luminescence; inhibition, % (test concentration not listed); actives 3.8% (n = 290,000);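 active = mean replicate inhibition above about 79%, with every replicate also reaching it, limit read from the data; inconclusive = only one of the two criteria met; inactive = mean below limit and not every replicate reaching it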
Target sequence (P55789 whole entry, looked up): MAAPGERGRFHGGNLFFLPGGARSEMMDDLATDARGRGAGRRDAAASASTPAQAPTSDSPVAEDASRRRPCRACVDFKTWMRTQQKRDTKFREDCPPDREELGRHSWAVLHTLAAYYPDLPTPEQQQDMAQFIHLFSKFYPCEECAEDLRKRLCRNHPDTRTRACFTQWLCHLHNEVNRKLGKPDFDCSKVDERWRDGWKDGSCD
The depositor's hits bear a star; ? = inconclusive; . = no result shown. Sampled rows, rich in hits. Any-hit rate of the full collection: about 6.8%.

SMILES	core dimer inh	AI-2 QS mod	HSF1 inhib	PHOSPHO1 block	HSF1 activator	ALR H2O2 inh
CCN(Cc1cc2cc(C)ccc2[nH]c1=O)C(=O)c1cccc([N+](=O)[O-])c1	0.2	18.6	11.4	54.8	36.0	-5.6
Cc1cccc(C)c1NC(=O)CNC(=O)CCCc1c[nH]c2ccccc12	2.5	21.5	3.8	.	-16.2	36.3
CCOC(=O)/C(=C/C=C1\Sc2cc(OCC)c(OCC)cc2N1CC)C(C)=O	-20.3	6.2	-4.3	0.4	2.2	91.6*
CCN1CCN(Cc2ccc(NC(=O)c3ccc(C)c(NC(=O)c4nccn4C)c3)cc2C(F)(F)F)CC1	-5.1	7.3	-37.0	34.3	-37.9	-10.8
CCN1/C(=C2/SC(=S)N(NC(C)=O)C2=O)Sc2ccc(Cl)cc21	3.0	32.1	-4.8	35.6	-5.9	96.2*
CC(C)C(C(=O)NC1CCCC1)N(CC1CCCO1)C(=O)CNS(=O)(=O)c1ccc(F)cc1 (configuration not stated)	10.1	3.0	-8.8	32.5	-3.9	-0.8
COC1=C(Nc2ccc(O)cc2)C(=O)c2ccccc2C1=O	-58.0	-23.6	12.0	-9.3	33.8	98.7*
Cc1cc(C(=O)CSc2nn3c(=O)c(C(C)(C)C)nnc3s2)c(C)n1-c1ccc(F)cc1	49.1*	14.2	-5.4	102.5*	16.5	-10.9
CC(=O)Nc1nnc(SCC(=O)N2C(C)CCCC2C)s1 (configuration not stated)	-2.1	40.9	8.1	15.0	10.5	2.0
Cc1ccsc1/C=C/C1=NCCCN1C	4.6	16.9	-61.4*	-6.3	-68.6	.
CCCn1c(C)cc(C(=O)COc2ccc(-c3nnco3)cc2)c1C	11.5	13.2	.	12.5	.	-5.6
Cc1nnc(NC(=O)c2ccc(S(=O)(=O)N3CCCCCC3)cc2)o1	-1.2	11.3	-0.5	63.3*	-1.9	61.0
O=C(NCC(=O)N1CCN(c2ccccc2O)CC1)c1cccs1	0.1	13.2	8.5	.	19.9	99.1*
CC(C)(CNC(=O)c1cc2ccccc2o1)N1CCOCC1	-0.3	17.3	11.6	67.5*	10.6	-4.1
CCN(CC)C(=O)Cn1cc(C(=O)C(=O)N2CCN(Cc3ccc4c(c3)OCO4)CC2)c2ccccc21	-3.0	-9.6	0.9	27.0	-3.5	-12.8
COc1cccc(-c2nc(CS(=O)(=O)CC(=O)NCCCN3CC(C)CC(C)C3)c(C)o2)c1 (configuration not stated)	-21.2	2.9	2.0	59.8	-9.8	89.7*
COc1cc(NC(=S)NC(=O)c2ccc(C)cc2C)ccc1NC(=O)c1cccs1	2.3	5.6	6.3	61.9*	15.2	.
O=S(=O)(Nc1nc2ccccc2nc1NCC1CCCO1)c1cccc(Cl)c1 (configuration not stated)	8.5	22.8	14.1	1.5	3.2	87.3*
CCOC(=O)C1CCN(C2=NC(=O)/C(=C/c3ccc(OC)c(OC)c3)S2)CC1	10.9	5.9	12.2	15.6	17.8	20.3
Cn1nnnc1SCC(=O)c1ccc(Br)s1	-8.0	44.9	0.6	28.5	25.4	71.6
Oc1ccc(Br)cc1-c1nc2cnccn2c1NC1CCCCC1	-0.2	10.7	-8.4	10.7	-12.9	92.1*
O=C(NNC1=NS(=O)(=O)c2ccccc21)c1ccc(Cl)cc1	1.9	40.1	-9.1	-35.1	-1.6	89.5*
OCCN(CCO)c1ccc2ccccc2c1	-14.9	16.3	0.7	-12.2	-5.8	98.2*
Cc1ccc(N(C)S(=O)(=O)c2ccc(-c3ccc(=O)[nH]n3)s2)cc1C	-1.2	6.0	-2.5	32.9	-0.5	0.9
CC(=O)c1ccc(/C=C/c2nc3ccccc3n2C)o1	7.9	-2.0	25.4	37.1	66.2*	5.5
SMILES	core dimer inh	AI-2 QS mod	HSF1 inhib	PHOSPHO1 block	HSF1 activator	ALR H2O2 inh
COc1ccc(C2NC(=O)NC(C)=C2[N+](=O)[O-])cc1OC (configuration not stated)	-0.8	8.3	0.7	1.5	-6.6	9.7
COc1ccc(OC)c(Nc2nc(-c3cccs3)cs2)c1	-14.1	38.3	2.6	-3.4	8.8	0.2
COc1ccc(N2CCN(c3ccc(NC(=O)/C=C\C(=O)O)cc3)CC2)cc1	-2.9	26.5	0.1	25.3	11.2	83.2*
Cn1c(SCC(=O)NC2CC2)nnc1-c1ccc(Cl)cc1	.	.	.	.	.	-1.3
CCC(=O)c1ccc(OCC(=O)NCC2(N3CCCCC3)CCCCC2)cc1	-2.2	19.0	-14.5	-19.6	-4.1	-0.2
O=C(NCC(=O)N1CC=C(c2ccccc2)CC1)c1ccco1	0.9	2.6	3.7	.	-9.5	-0.7
C=COC(=O)CSc1snc(SCC(=O)OC)c1C#N	89.5*	24.8	-4.6	-6.8	-13.8	98.6*
Cc1c(CN2CCC(n3nccc3NC(=O)C3CC3)CC2)[nH]c2ccccc12	-2.1	-15.2	0.1	5.1	4.9	6.4
COc1ccc(/C=N/NC(=O)Cn2nnc3ccccc32)cc1OC	-2.5	-91.9*	-12.3	-8.5	1.7	-8.2
CCN(CC(=O)N1CCOCC1)S(=O)(=O)c1ccccc1	0.3	10.7	-3.0	10.3	0.1	-0.1
O=C(O)c1cc(NC(=O)C2CCCO2)cc(NC(=O)C2CCCO2)c1 (configuration not stated)	-5.0	26.4	-6.3	-5.7	3.9	-9.3
CCc1nc(SCC(=O)NCCc2ccc(OC)c(OC)c2)c2c(=O)n(C)c(=O)n(C)c2n1	11.0	25.8	-77.7*	8.2	-82.6	-23.3
Cc1ccc(OCC(=O)Nc2ccc(N3CCN(C(=O)c4ccco4)CC3)cc2)cc1C	1.2	6.8	9.9	44.9	13.7	2.6
CCCCCCC[N+](CC)(CC)CCCCc1ccc(Cl)cc1	-3.1	.	.	.	.	5.7
NC(=O)c1cc(C(=O)c2ccccc2Cl)c[nH]1	-1.0	29.4	0.5	25.6	6.3	4.3
Clc1ccc(CSc2nnc(-c3c[nH]c4ccccc34)o2)cc1	-4.1	-77.4*	9.3	17.1	21.0	-10.8
CC(C)Cc1nnc(NC(=O)C2CC(=O)N(c3ccc4c(c3)OCCO4)C2)s1 (configuration not stated)	.	.	.	.	.	-3.9
CCCC(=O)NC(c1ccc(N(C)C)cc1)c1ccc2cccnc2c1O (configuration not stated)	-3.0	-90.2*	45.2	14.9	?	90.4*
N#C/C(=C\c1ccc(N2CCOCC2)o1)c1ccccc1	-16.9	14.5	27.8	-4.6	38.9	.
Cc1ccc(C(=O)c2cc3c(cc2[N+](=O)[O-])OCCO3)cc1	3.1	18.5	2.4	42.8	7.4	.
COc1ccccc1NC(=O)Nc1ncccc1C	-9.6	5.1	7.2	23.1	32.6	98.0*
CCCOc1ccc(CCc2n[nH]c(=S)n2Cc2ccccc2)cc1	1.4	3.5	0.0	79.0*	15.8	.

Screens as filed in PubChem.
